Measured values published in ChEMBL document CHEMBL4392876, “Natural-Product-Inspired Compounds as Countermeasures against the Liver Carcinogen Aflatoxin B1” (J Nat Prod, 2019).
The source made the active and inactive calls. No cut-off for these calls is given here.

Key:
HepG2 [1] = assay: Protection against AfB1-induced toxicity in human HepG2 cells assessed as live cell area at 50 uM measured after 48 hrs by calcein-AM/Hoechst 33342 staining based high-content imaging analysis relative to control; assay type: functional
HepG2 [2] = assay: Protection against AfB1-induced toxicity in human HepG2 cells assessed as increase in live cell area at >0.5 uM measured after 48 hrs by calcein-AM/Hoechst 33342 staining based high-content imaging analysis relative to control; assay type: functional
HepG2 [3] = assay: Protection against AfB1-induced toxicity in human HepG2 cells assessed as live cell area at 0.5 uM measured after 48 hrs by calcein-AM/Hoechst 33342 staining based high-content imaging analysis relative to control; assay type: functional
HepG2 [4] = assay: Toxicity in human HepG2 cells measured after 48 hrs by calcein-AM/Hoechst 33342 staining based high-content imaging analysis; assay type: cell-based; conditions: hepg2, 48 h
HepG2 [5] = assay: Protection against AfB1-induced toxicity in human HepG2 cells assessed as live cell area at 5 uM measured after 48 hrs by calcein-AM/Hoechst 33342 staining based high-content imaging analysis relative to control; assay type: functional
HepG2 [6] = assay: Protection against AfB1-induced toxicity in human HepG2 cells assessed as increase in live cell area at >5 uM measured after 48 hrs by calcein-AM/Hoechst 33342 staining based high-content imaging analysis relative to control; assay type: functional
HepG2 [7] = assay: Protection against AfB1-induced toxicity in human HepG2 cells assessed as increase in live cell area measured after 48 hrs by calcein-AM/Hoechst 33342 staining based high-content imaging analysis; assay type: functional
HepG2 [8] = assay: Increase in live cell area in human HepG2 cells measured after 48 hrs by calcein-AM/Hoechst 33342 staining based high-content imaging analysis; assay type: functional
HepG2 [9] = assay: Protection against AfB1-induced morphological changes in 3D-spheroids of human HepG2 cells up to 10 uM measured after 3 days by calcein-AM/Hoechst 33342 staining based microscopic analysis; assay type: functional, cell-based
Summary of the method: (§1)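 HepG2 spheroids: 1000 cells/well in ultralow-attachment plates, grown 4 days to tight spheroids, then test compounds (10 μM) plus AfB1 in complete EMEM for 3 further days. Calcein AM/Hoechst staining and high-content imaging of viability and live spheroid size. Live cell area relative to DMSO vehicle-only spheroids; n = 3.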

HepG2 [10] = assay: Protection against AfB1-induced toxicity in 3D-spheroids of human HepG2 cells assessed as live cell area at 10 uM measured after 3 days by calcein-AM/Hoechst 33342 staining based high-content imaging analysis relative to control; assay type: functional; summary of the method: as §1
HepG2 [11] = assay: Protection against AfB1-induced toxicity in human HepG2 cells assessed as increase in live cell area at >12.5 uM measured after 48 hrs by calcein-AM/Hoechst 33342 staining based high-content imaging analysis relative to control; assay type: functional
HepG2 [12] = assay: Protection against AfB1-induced toxicity in human HepG2 cells assessed as live cell area at 12.5 uM measured after 48 hrs by calcein-AM/Hoechst 33342 staining based high-content imaging analysis relative to control; assay type: functional

SMILES: COc1cc(C(=O)c2ccccc2)ccc1O
- %max (HepG2 [1]): 60.2%

SMILES: Cc1cc(O)cc2oc(=O)c3c(O)cc(O)cc3c12 [ALTERNARIOL]
- Activity (HepG2 [2]): inactive
- %max (HepG2 [3]): 15.2%

SMILES: CC(C)c1nc(CN(C)C(=O)N[C@H](C(=O)N[C@@H](Cc2ccccc2)C[C@H](O)[C@H](Cc2ccccc2)NC(=O)OCc2cncs2)C(C)C)cs1 [RITONAVIR]
- Activity (HepG2 [2]): inactive
- %max (HepG2 [3]): 72%

SMILES: COc1cc(O)c2c(=O)oc3cc(O)c(O)cc3c2c1
- Activity (HepG2 [4]): Toxic
- %max (HepG2 [1]): 65.7%

SMILES: COc1cc(O)cc(OC)c1
- %max (HepG2 [5]): 37%
- Activity (HepG2 [6]): inactive

SMILES: COC1=C(O)c2c(O)cc(C)c3c(O)cc(O)c(c23)C1=O
- %max (HepG2 [5]): 20.5%
- Activity (HepG2 [6]): inactive

SMILES: Cc1c(-c2cnccn2)ssc1=S
- Activity (HepG2 [7]): Active
- Activity (HepG2 [8]): Active

SMILES: COc1ccc(C(=O)c2ccc(OC)cc2O)c(O)c1
- %max (HepG2 [1]): 53.9%

SMILES: COc1ccc(C(=O)NCc2cccnc2)c(O)c1
- Activity (HepG2 [2]): inactive
- %max (HepG2 [3]): 33.5%

SMILES: COc1cc(O)c2c(=O)c3ccccc3oc2c1
- %max (HepG2 [5]): 63.9%
- Activity (HepG2 [9]): Active
- Activity (HepG2 [4]): Toxic
- Activity (HepG2 [6]): inactive
- Activity (HepG2 [10]): 72%

SMILES: COc1cc(OC)c2c(O)c3c(=O)cc(C)oc3cc2c1 [RUBROFUSARIN B]
- Activity (HepG2 [4]): Toxic
- Activity (HepG2 [2]): inactive
- %max (HepG2 [3]): 64.9%

SMILES: CC(=O)N[C@@H](CS)C(=O)O
- Activity (HepG2 [7]): Active
- Activity (HepG2 [8]): Active

SMILES: COc1cc(O)c2c(=O)oc3cc(O)cc(C)c3c2c1
- Activity (HepG2 [9]): Active
- Activity (HepG2 [4]): Non-Toxic
- %max (HepG2 [1]): 67%
- Activity (HepG2 [10]): 95%

SMILES: COC(=O)c1cc(O)cc(OC)c1C(=O)c1c(O)cc(C)cc1OC
- %max (HepG2 [1]): 68.3%

SMILES: COc1cc(C(O)c2ccccc2)ccc1O (centres undefined)
- %max (HepG2 [1]): 41%

SMILES: COc1ccc(C(=O)c2ccccc2)c(O)c1 [OXYBENZONE]
- Activity (HepG2 [11]): inactive
- %max (HepG2 [12]): 61.6%
